Screens as filed in PubChem.
Rows were chosen to be rich in hits. Some 2% of all compounds tested hit in one or more screens of this group.
GRK2 aptamer HTS = inhibitors of human GRK2 displacing RNA aptamer. inhibition of aptamer binding, % at 10 µM. 330,000 tested, 0.59% active. P25098. bead flow cytometry, FAM-aptamer displacement from GRK2;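 active means inhibition of aptamer binding above 40%, roughly 3 SD of noise, on plates passing a quality check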;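 further: median bead fluorescence of bound FAM aptamer so fluorescent compounds give negative values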
Target sequence (P25098 whole entry, looked up): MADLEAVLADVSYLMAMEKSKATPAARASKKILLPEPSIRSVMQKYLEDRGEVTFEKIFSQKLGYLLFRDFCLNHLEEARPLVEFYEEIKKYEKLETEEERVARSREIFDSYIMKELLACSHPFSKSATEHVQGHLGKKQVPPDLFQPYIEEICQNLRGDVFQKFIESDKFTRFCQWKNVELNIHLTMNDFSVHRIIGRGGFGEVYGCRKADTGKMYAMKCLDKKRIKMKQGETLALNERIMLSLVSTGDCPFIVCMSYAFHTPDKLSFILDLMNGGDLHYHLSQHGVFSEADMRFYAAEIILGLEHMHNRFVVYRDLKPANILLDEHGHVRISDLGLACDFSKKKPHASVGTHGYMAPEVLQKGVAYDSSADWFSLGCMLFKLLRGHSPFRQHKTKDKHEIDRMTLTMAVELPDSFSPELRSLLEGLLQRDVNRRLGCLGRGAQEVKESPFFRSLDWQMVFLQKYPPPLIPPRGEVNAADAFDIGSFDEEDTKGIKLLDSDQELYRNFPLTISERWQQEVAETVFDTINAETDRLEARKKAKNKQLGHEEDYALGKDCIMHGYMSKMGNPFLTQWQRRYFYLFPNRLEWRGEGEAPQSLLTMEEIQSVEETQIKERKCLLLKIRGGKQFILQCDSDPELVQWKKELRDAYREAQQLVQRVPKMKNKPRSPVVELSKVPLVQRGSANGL
NTR1 ag = activates human neurotensin receptor 1; P30989; NTR1-U2OS beta-arrestin-GFP spot imaging, agonist mode; activation, % at 20 µM; 330,000 tested, 0.17% active; AID 493036;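 active means activation at or above 40% of the spot to cytoplasm intensity ratio, with at least 20 cells analyzed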;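 further: 0% = DMSO without peptide and 100% = 100 nM NTR1 peptide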
TAG inh = inhibitors of triacylglycerol accumulation. H9c2 cells, Nile Red lipid (TAG) fluorescence; cells loaded with 200 µM oleic acid. inhibition, % at 12.5 µM. 230,000 tested, 0.66% active;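 active means pattern-corrected inhibition of lipid staining of at least 50% with the nuclear-stain viability signal not falling by more than 50%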;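 further: 0% = DMSO wells and 100% = triacsin C control wells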
B2AR ag = agonists of human beta-2 adrenergic receptor inducing internalization. Am2.2-beta2AR cells, FAP receptor internalization, flow cytometry. response, % (concentration not given with the values). P07550. AID 504454. 340,000 tested, 0.43% active;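 active means response above a set limit, near 3 SD of response in nonfluorescent compounds, cut at about 42% in these data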
Lipid droplet = modulators of hepatic lipid droplet formation | AML12 mouse hepatocytes, oleate lipid droplets, BODIPY imaging | 240,000 tested, 0.4% active | inhibition, % at 6.5 µM;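 active means lipid droplet intensity inhibited by at least 50%, with more than 500 cells counted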
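Material: mouse AML12 hepatocyte cell line, fixed after treatment; Timing: compound with oleate, overnight; Technique: high-content imaging of BODIPY-stained droplets and DAPI nuclei; Probe or stimulus: oleate, 100 µM final; Dosing: compound at 6.5 µM only.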
Arrestin-AP2 inh = inhibitors of human beta-arrestin and AP2 interaction | inhibition, % at 10 µM | FITC-arrestin peptide / GST-AP2 beads, flow cytometry; AP2 beta2 appendage carries R879A mutation | 340,000 tested, 0.31% active;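 active means inhibition above a set limit, near 3 SD of compounds lacking own fluorescence, cut at about 54% in these data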;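 further: plate controls were DMSO wells for no effect and 5 µM unlabelled arrestin peptide for full effect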
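System: GST-AP2 R879A bound to glutathione beads, E. coli-expressed. Also added: 50 nM FITC-arrestin peptide. Schedule: compound with beads 12 min RT, then probe 1 h RT. Signal: bead flow cytometry, FITC channel. Read-out basis: percent response.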
Arr-AP2 CP1 = inhibitors of human beta-arrestin and AP2 interaction; shares compounds with Arrestin-AP2 inh; GST-AP2 beads, FITC arrestin peptide binding, flow cytometry; GST-fused beta2-adaptin appendage, R879A mutant; inhibition, % at 10 µM; 1,300 tested, 2% active; AID 504908;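 active means inhibition above a set limit, roughly 3 SD of non-fluorescent compound noise, cut at about 38% in these data; inactive means inhibition at or below that limit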;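 further: loss of bead fluorescence from 50 nM FITC arrestin peptide bound to appendage; 0% = negative control wells and 100% = excess unlabelled arrestin peptide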
GST GSH counter = GST-GSH bead binding interference, counter-screen; shares compounds with Arrestin-AP2 inh; GST-fluorescein binding to GSH beads, fluorescence; inhibition, % at 10 µM; 1,300 tested, 2% active;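 active means inhibition above 50%, about 3 SD of the inhibition seen with non-fluorescent compounds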;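 further: fluorescein maleimide labelled GST captured on 4 micron glutathione beads; higher means more loss of bead fluorescence from quenching or blocked binding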
The depositor's hits bear a star; nt = no result shown.

SMILES	GRK2 aptamer HTS	NTR1 ag	TAG inh	B2AR ag	Lipid droplet	Arrestin-AP2 inh	Arr-AP2 CP1	GST GSH counter
Cc1ccccc1NC(=O)COc1coc(CN2CCCc3ccccc32)cc1=O	2	2	0	1	nt	9	nt	nt
C[C@@H](C(=O)Nc1ccc2c(c1)OCO2)n1c(=O)[nH]c2ccccc2c1=O	0	2	nt	8	3	4	-3	-4
CN(C)c1cccc(C(=O)Nc2nnc(Cc3ccccc3)s2)c1	2	1	nt	-2	-2	-15	nt	nt
CO/N=C/C(c1ccc(Cl)nc1)S(=O)(=O)c1ccccc1 (configuration not stated)	1	1	nt	-3	13	57*	14	-3
Cc1ccc(OCCNC(=O)C2CC(=O)N(Cc3ccccc3)C2)cc1 (configuration not stated)	3	0	-7	-4	nt	35	nt	nt
CCOC(=O)Cn1c(=NC(=O)c2cccs2)sc2cc(C(=O)OC)ccc21	0	-1	7	-5	-15	106*	-5	nt
COc1cc(C2C(C(C)=O)=C(O)C(=O)N2CCN(C)C)ccc1O (configuration not stated)	1	0	4	2	nt	69*	5	-5
Cn1c(=O)c2cc(NC(=O)Nc3cccnc3)ccc2n1-c1ccc(C(C)(C)C)cc1	nt	nt	5	nt	nt	nt	nt	nt
CC(C(=O)OCC(=O)c1c(N)n(C)c(=O)n(C)c1=O)N1C(=O)c2ccccc2C1=O (configuration not stated)	1	-2	nt	-1	11	2	nt	nt
CCCN(C(=O)Cc1csc(-c2ccccc2)n1)C1CCS(=O)(=O)C1 (configuration not stated)	4	0	27	-3	nt	16	nt	nt
COc1ccc(C2SCC(=O)N2CCc2ccc(OC)c(OC)c2)cc1 (configuration not stated)	0	1	nt	-6	-3	6	nt	nt
Cn1c(N)c(C(=O)COC(=O)c2ccco2)c(=O)n(C)c1=O	1	0	7	-9	nt	7	5	0
Cc1ccccc1C(=O)Nc1nnc(-c2cccnc2)o1	4	-1	-4	6	5	60*	2	-3
O=C1C(=Cc2ccncc2)CCCc2ccccc21	nt	nt	-18	nt	nt	nt	nt	nt
CSCCC(NC(=O)COc1ccccc1)C(=O)N1CC(C)CC(C)C1 (configuration not stated)	2	2	-4	-3	nt	7	nt	nt
COc1ccc(OC)c(NC(=O)Nc2cnccn2)c1	0	0	-1	2	-12	56*	7	4
C/C(=N\NC(=O)Cc1c(C)[nH][nH]c1=O)c1ccc2ccccc2c1	0	-1	nt	nt	-23	nt	nt	nt
Clc1ccc(OCc2nnnn2-c2ccccc2)cc1	9	-1	nt	-4	-3	73*	5	-5
COc1cccc(-c2ccc(NC(=O)C3CCCN(Cc4cc(C)[nH]n4)C3)cc2)c1 (configuration not stated)	0	1	19	3	-1	34	nt	nt
Cc1nc(-c2nc(-c3c(C(=O)NNC(=O)c4ccc(Cl)cc4)noc3C)cs2)cs1	4	4	-1	-3	12	-2	nt	nt
O=C(c1ccncc1)N1CCN(S(=O)(=O)c2cccc(Cl)c2)CC1	3	0	-4	-9	nt	7	nt	nt
CC(C)c1ccc(OCc2ccc(C(=O)N3CCN(c4ccccn4)CC3)cc2)cc1	2	11	9	-12	nt	56*	11	-7
O=C(Cc1ccccc1C(=O)O)Nc1cccc2ccccc12	0	-1	nt	4	26	60*	6	-4
CCOc1ccccc1NC(=O)COC(=O)CC(C)(C)CC1=NS(=O)(=O)c2ccccc2N1	7	0	nt	-1	-28	-8	nt	nt
